Converted amounts (≈) assume the structure as drawn.
system: Spermatozoa; experiment: Sperimcidal activity against human spermatozoa assessed as sperm motility at 1 % drug solution%; assay type: functional; details: not given
Method in brief: (§1)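 Drop of sperm–compound mixture placed on slide under cover glass, examined by phase contrast microscopy in five fields; percentage of motile spermatozoa scored visually within 30–40 s. N-9 as reference control; some compounds tested as D-(-)-tartrate salts.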

SMILES	Activity [%]
Cc1ncc([N+](=O)[O-])n1CCOC(=O)CCl	98.37
Cc1ncc([N+](=O)[O-])n1CCOC(=O)CCN1CCN(c2ccc([N+](=O)[O-])cc2)CC1	82.35
Cc1ncc([N+](=O)[O-])n1CCSC(=S)N1CCOCC1	70.59
Cc1ncc([N+](=O)[O-])n1CCSC(=S)N1CCCCC1	70.59
Cc1ncc([N+](=O)[O-])n1CCOC(=O)CCN(C)CCC(Oc1ccc(C(F)(F)F)cc1)c1ccccc1 (centres undefined)	0
CCN(CC)C(=S)SCCn1c([N+](=O)[O-])cnc1C	100
Cc1ncc([N+](=O)[O-])n1CCSC(=S)N1CCN(C)CC1	0

system: Candida albicans; experiment: Antifungal activity against Candida albicans after 48 hrs by broth microdilution technique; assay type: functional; details: not given
Method in brief: (§2)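 Broth microdilution MIC per NCCLS guidelines in RPMI 1640 buffered with MOPS; starting inoculum of test culture 1–5 × 10³ CFU/mL.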

SMILES	MIC [µg/mL]
Cc1ncc([N+](=O)[O-])n1CCOC(=O)CCl	> 50
Cc1ncc([N+](=O)[O-])n1CCOC(=O)CCN1CCN(c2ccc([N+](=O)[O-])cc2)CC1	> 50
Cc1ncc([N+](=O)[O-])n1CCSC(=S)N1CCOCC1	> 50
Cc1ncc([N+](=O)[O-])n1CCSC(=S)N1CCCCC1	> 50
Cc1ncc([N+](=O)[O-])n1CCOC(=O)CCN(C)CCC(Oc1ccc(C(F)(F)F)cc1)c1ccccc1 (centres undefined)	> 50
CCN(CC)C(=S)SCCn1c([N+](=O)[O-])cnc1C	50 (≈ 165 µM)
Cc1ncc([N+](=O)[O-])n1CCSC(=S)N1CCN(C)CC1	> 50

system: Cryptococcus neoformans; experiment: Antifungal activity against Cryptococcus neoformans after 48 hrs by broth microdilution technique; assay type: functional; details: not given; method in brief: as §2

SMILES	MIC [µg/mL]
Cc1ncc([N+](=O)[O-])n1CCOC(=O)CCl	> 50
Cc1ncc([N+](=O)[O-])n1CCOC(=O)CCN1CCN(c2ccc([N+](=O)[O-])cc2)CC1	> 50
Cc1ncc([N+](=O)[O-])n1CCSC(=S)N1CCOCC1	> 50
Cc1ncc([N+](=O)[O-])n1CCSC(=S)N1CCCCC1	> 50
Cc1ncc([N+](=O)[O-])n1CCOC(=O)CCN(C)CCC(Oc1ccc(C(F)(F)F)cc1)c1ccccc1 (centres undefined)	> 50
CCN(CC)C(=S)SCCn1c([N+](=O)[O-])cnc1C	50 (≈ 165 µM)
Cc1ncc([N+](=O)[O-])n1CCSC(=S)N1CCN(C)CC1	> 50

system: Spermatozoa; experiment: Sperimcidal activity against human spermatozoa assessed as sperm immobilization at 1 % drug solution%; assay type: functional; details: not given; method in brief: as §1

SMILES	Activity [%]
Cc1ncc([N+](=O)[O-])n1CCOC(=O)CCN(C)CCC(Oc1ccc(C(F)(F)F)cc1)c1ccccc1 (centres undefined)	100
Cc1ncc([N+](=O)[O-])n1CCSC(=S)N1CCN(C)CC1	100

system: Candida parapsilosis; experiment: Antifungal activity against Candida parapsilosis after 48 hrs by broth microdilution technique; assay type: functional; details: Lodderomyces parapsilosis; method in brief: as §2

SMILES	MIC [µg/mL]
Cc1ncc([N+](=O)[O-])n1CCOC(=O)CCl	> 50
Cc1ncc([N+](=O)[O-])n1CCOC(=O)CCN1CCN(c2ccc([N+](=O)[O-])cc2)CC1	> 50
Cc1ncc([N+](=O)[O-])n1CCSC(=S)N1CCOCC1	> 50
Cc1ncc([N+](=O)[O-])n1CCSC(=S)N1CCCCC1	> 50
Cc1ncc([N+](=O)[O-])n1CCOC(=O)CCN(C)CCC(Oc1ccc(C(F)(F)F)cc1)c1ccccc1 (centres undefined)	> 50
CCN(CC)C(=S)SCCn1c([N+](=O)[O-])cnc1C	> 50
Cc1ncc([N+](=O)[O-])n1CCSC(=S)N1CCN(C)CC1	> 50

system: Aspergillus fumigatus; experiment: Antifungal activity against Aspergillus fumigatus after 48 hrs by broth microdilution technique; assay type: functional; details: not given; method in brief: as §2

SMILES	MIC [µg/mL]
Cc1ncc([N+](=O)[O-])n1CCOC(=O)CCl	> 50
Cc1ncc([N+](=O)[O-])n1CCOC(=O)CCN1CCN(c2ccc([N+](=O)[O-])cc2)CC1	> 50
Cc1ncc([N+](=O)[O-])n1CCSC(=S)N1CCOCC1	> 50
Cc1ncc([N+](=O)[O-])n1CCSC(=S)N1CCCCC1	> 50
Cc1ncc([N+](=O)[O-])n1CCOC(=O)CCN(C)CCC(Oc1ccc(C(F)(F)F)cc1)c1ccccc1 (centres undefined)	> 50
CCN(CC)C(=S)SCCn1c([N+](=O)[O-])cnc1C	> 50
Cc1ncc([N+](=O)[O-])n1CCSC(=S)N1CCN(C)CC1	> 50

system: HeLa; experiment: Cytotoxicity against human HeLa cells at 200 ug/ml after 24 hrs by MTT assay; assay type: cell-based; details: not given
Method in brief: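 HeLa cells seeded at 5.0 × 10⁴ per well in DMEM with 10% FCS, 24 h at 37 °C in 5% CO₂; medium replaced with fresh medium containing test dilutions, 10% DMSO vehicle in control wells. After a further 24 h, MTT added; formazan dissolved in DMSO, OD read at 540 nm. Mean ± SE of 3 estimations.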

SMILES	Activity
Cc1ncc([N+](=O)[O-])n1CCOC(=O)CCN1CCN(c2ccc([N+](=O)[O-])cc2)CC1	Non-toxic
Cc1ncc([N+](=O)[O-])n1CCSC(=S)N1CCOCC1	Non-toxic
Cc1ncc([N+](=O)[O-])n1CCSC(=S)N1CCCCC1	Non-toxic
Cc1ncc([N+](=O)[O-])n1CCOC(=O)CCN(C)CCC(Oc1ccc(C(F)(F)F)cc1)c1ccccc1 (centres undefined)	Non-toxic
CCN(CC)C(=S)SCCn1c([N+](=O)[O-])cnc1C	Non-toxic
Cc1ncc([N+](=O)[O-])n1CCSC(=S)N1CCN(C)CC1	Non-toxic

system: Sporothrix schenckii; experiment: Antifungal activity against Sporothrix schenckii after 48 hrs by broth microdilution technique; assay type: functional; details: not given; method in brief: as §2

SMILES	MIC [µg/mL]
Cc1ncc([N+](=O)[O-])n1CCOC(=O)CCl	> 50
Cc1ncc([N+](=O)[O-])n1CCOC(=O)CCN1CCN(c2ccc([N+](=O)[O-])cc2)CC1	> 50
Cc1ncc([N+](=O)[O-])n1CCSC(=S)N1CCOCC1	50 (≈ 158 µM)
Cc1ncc([N+](=O)[O-])n1CCSC(=S)N1CCCCC1	25 (≈ 79.5 µM)
Cc1ncc([N+](=O)[O-])n1CCOC(=O)CCN(C)CCC(Oc1ccc(C(F)(F)F)cc1)c1ccccc1 (centres undefined)	> 50
CCN(CC)C(=S)SCCn1c([N+](=O)[O-])cnc1C	25 (≈ 82.7 µM)
Cc1ncc([N+](=O)[O-])n1CCSC(=S)N1CCN(C)CC1	50 (≈ 152 µM)

system: Trichophyton mentagrophytes; experiment: Antifungal activity against Trichophyton mentagrophytes after 48 hrs by broth microdilution technique; assay type: functional; details: not given; method in brief: as §2

SMILES	MIC [µg/mL]
Cc1ncc([N+](=O)[O-])n1CCOC(=O)CCl	25 (≈ 101 µM)
Cc1ncc([N+](=O)[O-])n1CCOC(=O)CCN1CCN(c2ccc([N+](=O)[O-])cc2)CC1	50 (≈ 116 µM)
Cc1ncc([N+](=O)[O-])n1CCSC(=S)N1CCOCC1	50 (≈ 158 µM)
Cc1ncc([N+](=O)[O-])n1CCSC(=S)N1CCCCC1	50 (≈ 159 µM)
Cc1ncc([N+](=O)[O-])n1CCOC(=O)CCN(C)CCC(Oc1ccc(C(F)(F)F)cc1)c1ccccc1 (centres undefined)	50 (≈ 93.5 µM)
CCN(CC)C(=S)SCCn1c([N+](=O)[O-])cnc1C	25 (≈ 82.7 µM)
Cc1ncc([N+](=O)[O-])n1CCSC(=S)N1CCN(C)CC1	50 (≈ 152 µM)

system: Trichomonas vaginalis; experiment: Antitrichomonal activity against Trichomonas vaginalis after 48 hrs by trypan blue exclusion assay; assay type: functional; details: not given
Method in brief: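 Trophozoites in TYM medium; stock solutions serially diluted in TYM to concentrations up to 0.1 mg/mL, DMSO/TYM as vehicle control. Parasites added, incubated anaerobically at 37 °C, viability checked by trypan blue exclusion under microscope (200×) from 3 to 48 h. MIC = lowest concentration with all cells dead at 48 h. Metronidazole reference; run three times.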

SMILES	MIC [µM]
Cc1ncc([N+](=O)[O-])n1CCOC(=O)CCl	10.1 (≈ 2.5 µg/mL)
Cc1ncc([N+](=O)[O-])n1CCOC(=O)CCN1CCN(c2ccc([N+](=O)[O-])cc2)CC1	1.45 (≈ 0.627 µg/mL)
Cc1ncc([N+](=O)[O-])n1CCSC(=S)N1CCOCC1	1.98 (≈ 0.626 µg/mL)
Cc1ncc([N+](=O)[O-])n1CCSC(=S)N1CCCCC1	1 (≈ 0.314 µg/mL)
Cc1ncc([N+](=O)[O-])n1CCOC(=O)CCN(C)CCC(Oc1ccc(C(F)(F)F)cc1)c1ccccc1 (centres undefined)	11.7 (≈ 6.25 µg/mL)
CCN(CC)C(=S)SCCn1c([N+](=O)[O-])cnc1C	1.03 (≈ 0.311 µg/mL)
Cc1ncc([N+](=O)[O-])n1CCSC(=S)N1CCN(C)CC1	7.6 (≈ 2.5 µg/mL)

From ChEMBL document CHEMBL1153733, “Imidazole derivatives as possible microbicides with dual protection” (Eur J Med Chem, 2010)
